Results reported in ChEMBL document CHEMBL2146381, “Structure-activity relationship (SAR) study of ethyl 2-amino-6-(3,5-dimethoxyphenyl)-4-(2-ethoxy-2-oxoethyl)-4H-chromene-3-carboxylate (CXL017) and the potential of the lead against multidrug resistance in cancer treatment” (J Med Chem, 2012).

Experiments:
CCRF-CEM [1] = test: Cytotoxicity against human CCRF-CEM cells assessed as cell viability after 48 hrs by celltiter-blue assay; type: functional, cell-based
How it was run: (§1)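 Tumour cell growth inhibition was measured in vitro, following the lab's established procedure. IC50 values are the mean of at least two independent experiments, each run in triplicate.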

K562 [2] = test: Ratio of IC50 for doxorubicin-resistant human K562 cells to IC50 for human K562 cells; type: functional
How it was run: (§2)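 Each resistant subline and its matched parental line were tested in the same growth-inhibition assay, with IC50 taken as the mean of at least two independent experiments in triplicate. The MDR/parental IC50 ratio is reported as relative sensitivity: above 1 means resistance, below 1 means collateral sensitivity. Parental lines came from different sources for each resistant pair.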

CCRF-CEM [3] = test: Ratio of IC50 for human CCRF-CEM/VLB100 cells IC50 for human CCRF-CEM cells; type: functional; how it was run: as §2
HL-60 [4] = test: Ratio of IC50 for human HL60/MX2 cells to IC50 for human HL60 cells; type: functional; how it was run: as §2
CCRF-CEM [5] = test: Ratio of IC50 for human CCRF-CEM/VM-1-5 cells IC50 for human CCRF-CEM cells; type: functional; how it was run: as §2
CCRF-CEM [6] = test: Ratio of IC50 for human CCRF-CEM/C2 cells IC50 for human CCRF-CEM cells; type: functional; how it was run: as §2
HL-60 [7] = test: Ratio of IC50 for doxorubicin-resistant human HL60 cells to IC50 for human HL60 cells; type: functional; how it was run: as §2
K562 [8] = test: Ratio of IC50 for human K562/HHT300 cells to IC50 for human K562 cells; type: functional; how it was run: as §2
K562 [9] = test: Cytotoxicity against human K562 cells assessed as cell viability after 48 hrs by celltiter-blue assay; type: functional, cell-based; settings: K562, 48 h; how it was run: as §1
HL-60 [10] = test: Ratio of IC50 for human HL60/ADR cells to IC50 for human HL60 cells; type: functional; how it was run: as §2
HL-60 [11] = test: Ratio of IC50 for daunorubicin-resistant human HL60 cells to IC50 for human HL60 cells; type: functional; how it was run: as §2
HL-60 [12] = test: Cytotoxicity against human HL60 cells assessed as cell viability after 48 hrs by celltiter-blue assay; type: functional, cell-based; settings: HL-60, 48 h; how it was run: as §1

Compound | IC50 (HL-60 [12]) [µM] | also measured
CC(C)(C)c1ccc(NC(=S)N/N=C2\C(=O)Nc3ccccc32)cc1 | 6.8 | IC50 (CCRF-CEM [1]): 7.05 µM; Ratio IC50 (K562 [2]): 0.47; Ratio IC50 (CCRF-CEM [3]): 0.66; Ratio IC50 (HL-60 [4]): 0.86; Ratio IC50 (CCRF-CEM [5]): 2.1; Ratio IC50 (CCRF-CEM [6]): 0.58; Ratio IC50 (HL-60 [7]): 1; Ratio IC50 (K562 [8]): 0.43; IC50 (K562 [9]): 26.9 µM; Ratio IC50 (HL-60 [10]): 0.47; Ratio IC50 (HL-60 [11]): 0.64
COC(=O)CC1C(C(=O)OC)=C(N)Oc2ccc(-c3cc(OC)cc(OC)c3)cc21 (racemic) | 2.42 | 
CCOC(=O)CC1C(C(=O)OC)=C(N)Oc2ccc(-c3cc(OC)cc(OC)c3)cc21 (racemic) | 10.8 | 
COc1cc(OC)cc(-c2ccc3c(c2)C(CC(=O)OCC2CO2)C(C(=O)OCC2CO2)=C(N)O3)c1 (racemic) | > 80 | 
CCOC(=O)CC1C(C#N)=C(N)Oc2ccc(-c3cc(OC)cc(OC)c3)cc21 (racemic) | 19.6 | 
CCOC(=O)CC1C(c2nc(-c3ccc(OC)cc3)no2)=C(N)Oc2ccc(-c3cc(OC)cc(OC)c3)cc21 (racemic) | > 80 | 
CCOC(=O)CC1C(C(=O)OCC)=C(N)Oc2ccc(-c3ccccc3F)cc21 (racemic) | 73 | 
CCOC(=O)CC1C(C(=O)OCC)=C(N)Oc2ccc(-c3cccc(F)c3)cc21 (racemic) | 76.4 | 
CCOC(=O)CC1C(C(=O)OCC)=C(N)Oc2ccc(-c3ccc(F)cc3)cc21 (racemic) | 72.1 | 
CCOC(=O)CC1C(C(=O)OCC)=C(N)Oc2ccc(-c3ccc(F)cc3F)cc21 (racemic) | 76.6 | 
CCOC(=O)CC1C(C(=O)OCC)=C(N)Oc2ccc(-c3cc(F)cc(F)c3)cc21 (racemic) | 35.9 | 
CCOC(=O)CC1C(C(=O)OCC)=C(N)Oc2ccc(-c3ccco3)cc21 (racemic) | > 80 | 
CCOC(=O)CC1C(C(=O)OCC)=C(N)Oc2ccc(-c3cccs3)cc21 (racemic) | > 80 | 
CCOC(=O)CC1C(C(=O)OCC)=C(N)Oc2ccc(-c3ccccn3)cc21 (racemic) | 76.9 | 
CCOC(=O)CC1C(C(=O)OCC)=C(N)Oc2ccc(-c3cccnc3)cc21 (racemic) | 21.5 | 
CCOC(=O)CC1C(C(=O)OCC)=C(N)Oc2ccc(-c3ccncc3)cc21 (racemic) | 10.2 | 
CCOC(=O)CC1C(C(=O)OCC)=C(N)Oc2ccc(-c3cncnc3)cc21 (racemic) | 37.9 | 
CCOC(=O)CC1C(C(=O)OCC)=C(N)Oc2ccc(-c3ccnc(OC)c3)cc21 (racemic) | 10.2 | 
CCOC(=O)CC1C(C(=O)OCC)=C(N)Oc2ccc(-c3cccc(N)c3)cc21 (racemic) | 20.2 | 
C#CCOC(=O)CC1C(C(=O)OCC)=C(N)Oc2ccc(-c3cccc(N)c3)cc21 (racemic) | 3.4 | 
C#CCOC(=O)CC1C(C(=O)OCC#C)=C(N)Oc2ccc(-c3cccc(NCCO)c3)cc21 (racemic) | 0.63 | 
C#CCOC(=O)CC1C(C#N)=C(N)Oc2ccc(-c3cccc(N)c3)cc21 (racemic) | 43.9 | 
CCOC(=O)CC1C(C(=O)OCC)=C(N)Oc2ccc(-c3ccc(N)cc3)cc21 (racemic) | 22.3 | 
